One assay deals with Candida albicans. Description: Inhibitory activity against Candida albicans. It is filed as functional. An outline of the steps:
(§1)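 Broth microdilution per NCCLS in Mueller-Hinton II broth; serial dilutions in microtiter wells, inoculum 10⁵ CFU/mL, 100 μL final. Incubated 18–22 h at 35 °C in ambient air. MIC taken as lowest concentration giving complete visible growth inhibition by unaided eye.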

The target in assay [1] is T1, Holo-[acyl-carrier-protein] synthase (Bacillus subtilis (strain 168), UniProt P96618).
T1 sequence (P96618 whole entry): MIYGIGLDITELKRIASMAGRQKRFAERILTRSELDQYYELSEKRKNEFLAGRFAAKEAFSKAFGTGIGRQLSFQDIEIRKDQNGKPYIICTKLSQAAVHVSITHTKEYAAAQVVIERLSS
Description: Inhibitory activity against Bacillus subtilis AcpS by HTRF assay.

For the next assay, the system named is Staphylococcus aureus. The assay can be described thus: Inhibitory activity against methicillin-resistant Staphylococcus aureus MRSA. It is filed as functional. An outline of the steps: (§2)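 Broth microdilution per NCCLS in Mueller-Hinton II broth; serial compound dilutions inoculated to 10⁵ CFU/mL, incubated 18–22 h at 35 °C in ambient air. MIC taken as lowest concentration completely inhibiting visible growth (unaided eye).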

The next assay deals with Streptococcus pneumoniae. Description: Inhibitory activity against penicillin-resistant Streptococcus pneumoniae penR. It is filed as functional. An outline of the steps: as §2
In another assay the test system is Escherichia coli. Description: Inhibitory activity against Escherichia coli. It counts as functional. An outline of the steps: as §1
The subject of another assay is Enterococcus faecalis. The assay can be described thus: Inhibitory activity against vancomycin-resistant Enterococcus faecalis VRE. It is filed as functional. An outline of the steps:
as §2

The subject of a further assay is Bacillus subtilis. Description: Inhibitory activity against Bacillus subtilis 168. It counts as functional. An outline of the steps: as §1

Values after ≈ are worked out from the molar mass of the structure shown. Values joined by “and” are separate entries in the source; they are usually repeats but may differ in a detail not shown here. Equal values may be shown once.

By MIC is commonly meant the lowest concentration found to suppress growth. A word on the IC50: it is the concentration that inhibits the measured activity by half. Higher therefore signals lower potency. Turning to `C/C(=C\c1ccc(Cl)cc1)C(=O)Nc1cc(Cl)ccc1C(=O)O`, the MIC was over 128 µg/mL in the assay with Candida albicans; 32 µg/mL (≈ 91.4 µM) against Staphylococcus aureus; 32 µg/mL (≈ 91.4 µM) in the assay with Streptococcus pneumoniae; over 128 µg/mL in the assay on Escherichia coli; 64 µg/mL (≈ 183 µM) in the assay on Enterococcus faecalis; 32 µg/mL (≈ 91.4 µM) against Bacillus subtilis. Besides, the midpoint of inhibition in assay [1], the IC50, lay at 32300 nM.

Turning to `CSC(Cc1ccc(Cl)cc1)C(=O)Nc1ccc(Cl)cc1C(=O)O` (configuration not stated), the minimal inhibitory concentration (MIC) with Candida albicans is over 128 µg/mL; in the assay with Staphylococcus aureus, 64 µg/mL (≈ 167 µM); against Streptococcus pneumoniae, 64 µg/mL (≈ 167 µM); against Escherichia coli, over 128 µg/mL; against Enterococcus faecalis it was 128 µg/mL (≈ 333 µM); with Bacillus subtilis, 64 µg/mL (≈ 167 µM). Also, the concentration for half-maximal inhibition (IC50) in assay [1] was 1430 nM and 1400 nM.

`O=C(O)c1cc(Cl)ccc1NC(=O)c1cccc2c1-c1ccccc1C2=O`: in assay [1], the concentration for half-maximal inhibition (IC50) is 821 nM and 820 nM.

The compound `NS(=O)(=O)c1cc(C(=O)O)c(NCc2ccco2)cc1Cl` [FUROSEMIDE] had a concentration for half-maximal inhibition (IC50) in assay [1] of 12700 nM.

Take `CC(Cc1ccccc1)C(=O)Nc1ccc(Cl)cc1C(=O)O` (configuration not stated): the IC50 in assay [1] was 2830 nM and 2800 nM.
